Measured values from ChEMBL document CHEMBL4033712, “Synthesis and biological evaluation of new C-12(α/β)-(N-) sulfamoyl-phenylamino-14-deoxy-andrographolide derivatives as potent anti-cancer agents” (Bioorg Med Chem Lett, 2017).

How the values were obtained:
Format in all cases: functional
EKVX = assay: Growth inhibition of human EKVX cells incubated for 48 hrs by sulforhodamine B assay
Summary of the method: (§1)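 NCI-60 five-dose screen at 0.01, 0.1, 1, 10 and 100 µM, 48 h incubation, sulforhodamine B end point. GI50 (50% decrease in net growth), TGI (total growth inhibition) and LC50 (net 50% loss of initial cells) taken from log concentration versus % growth inhibition curves.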

RPMI-8226 = assay: Growth inhibition of human RPMI8226 cells incubated for 48 hrs by sulforhodamine B assay; conditions: RPMI-8226, 48 h
Summary of the method: (§2)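 NCI 60 human tumour cell line panel, five-dose study at 0.01, 0.1, 1, 10 and 100 µM, 48 h incubation. Sulforhodamine B protein-binding dye end point. GI50 (50% decrease in net cell growth), TGI (total growth inhibition) and LC50 (net 50% loss of initial cells) read from log concentration versus % growth inhibition curves.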

M14 = assay: Growth inhibition of human M14 cells incubated for 48 hrs by sulforhodamine B assay; conditions: M14, 48 h; summary of the method: as §1
UACC-257 = assay: Growth inhibition of human UACC257 cells incubated for 48 hrs by sulforhodamine B assay; conditions: UACC-257, 48 h; summary of the method: as §2
NCI-H23 = assay: Growth inhibition of human NCI-H23 cells incubated for 48 hrs by sulforhodamine B assay; conditions: NCI-H23, 48 h; summary of the method: as §1
SR = assay: Growth inhibition of human SR cells incubated for 48 hrs by sulforhodamine B assay; summary of the method: as §2
SNB-19 = assay: Anticancer activity against human SNB19 cells assessed as cell growth at 10 uM after 48 hrs by sulforhodamine B assay relative to control; conditions: SNB-19, 48 h, read-out: Activity
Summary of the method: (§3)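 Single-dose NCI-60 panel screen: compound added at 10 µM and the culture incubated 48 h. The end point was read by protein staining with sulforhodamine B. The value is percent growth of treated cells relative to untreated control cells, reported as a mean graph across the panel.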

OVCAR-3 = assay: Growth inhibition of human OVCAR3 cells incubated for 48 hrs by sulforhodamine B assay; conditions: OVCAR-3, 48 h; summary of the method: as §1
RXF 393 = assay: Growth inhibition of human RXF393 cells incubated for 48 hrs by sulforhodamine B assay; conditions: RXF 393, 48 h; summary of the method: as §2
NCI-H460 = assay: Growth inhibition of human NCI-H460 cells incubated for 48 hrs by sulforhodamine B assay; conditions: NCI-H460, 48 h; summary of the method: as §1
MOLT-4 = assay: Growth inhibition of human MOLT4 cells incubated for 48 hrs by sulforhodamine B assay; conditions: MOLT-4, 48 h; summary of the method: as §1
UACC-62 = assay: Growth inhibition of human UACC62 cells incubated for 48 hrs by sulforhodamine B assay; conditions: UACC-62, 48 h; summary of the method: as §2
UO-31 = assay: Growth inhibition of human UO31 cells incubated for 48 hrs by sulforhodamine B assay; conditions: UO-31, 48 h; summary of the method: as §2
HOP-92 = assay: Anticancer activity against human HOP92 cells assessed as cell growth at 10 uM after 48 hrs by sulforhodamine B assay relative to control; conditions: HOP-92, 48 h, read-out: Activity; summary of the method: as §3
SK-MEL-5 = assay: Growth inhibition of human SK-MEL-5 cells incubated for 48 hrs by sulforhodamine B assay; conditions: SK-MEL-5, 48 h; summary of the method: as §2
MDA-MB-435 = assay: Growth inhibition of human MDA-MB-435 cells incubated for 48 hrs by sulforhodamine B assay; conditions: MDA-MB-435, 48 h; summary of the method: as §1
NCI-H226 = assay: Growth inhibition of human NCI-H226 cells incubated for 48 hrs by sulforhodamine B assay; conditions: NCI-H226, 48 h; summary of the method: as §1
CAKI-1 = assay: Growth inhibition of human Caki1 cells incubated for 48 hrs by sulforhodamine B assay; conditions: CAKI-1, 48 h; summary of the method: as §1
MCF7 = assay: Growth inhibition of human MCF7 cells incubated for 48 hrs by sulforhodamine B assay; conditions: MCF7, 48 h; summary of the method: as §1
SK-OV-3 = assay: Growth inhibition of human SKOV3 cells incubated for 48 hrs by sulforhodamine B assay; conditions: SK-OV-3, 48 h; summary of the method: as §2
SF-295 = assay: Growth inhibition of human SF295 cells incubated for 48 hrs by sulforhodamine B assay; conditions: SF-295, 48 h; summary of the method: as §2
T47D = assay: Growth inhibition of human T47D cells incubated for 48 hrs by sulforhodamine B assay; summary of the method: as §2
HCT-15 = assay: Growth inhibition of human HCT15 cells incubated for 48 hrs by sulforhodamine B assay; conditions: HCT-15, 48 h; summary of the method: as §1
U-251 = assay: Growth inhibition of human U251 cells incubated for 48 hrs by sulforhodamine B assay; conditions: U-251, 48 h; summary of the method: as §2
HOP-62 = assay: Growth inhibition of human HOP62 cells incubated for 48 hrs by sulforhodamine B assay; conditions: HOP-62, 48 h; summary of the method: as §1
OVCAR-8 = assay: Growth inhibition of human OVCAR8 cells incubated for 48 hrs by sulforhodamine B assay; conditions: OVCAR-8, 48 h; summary of the method: as §1
NCI-H522 = assay: Growth inhibition of human NCI-H522 cells incubated for 48 hrs by sulforhodamine B assay; conditions: NCI-H522, 48 h; summary of the method: as §1
[1] = read-out: LC50 (the source's name)

C=C1CC[C@@H]2[C@](C)(COC(C)=O)[C@H](OC(C)=O)CC[C@@]2(C)[C@H]1CC(Nc1ccc(S(=O)(=O)Nc2ccc(Cl)nn2)cc1)C1=CCOC1=O (some centres undefined) showed a GI50 (EKVX) of 4.53 µM, a TGI (EKVX) of 17 µM and a CC50 (EKVX; [1]) of 41.3 µM. The GI50 (RPMI-8226) was 0.44 µM, the TGI (RPMI-8226) was 3.04 µM and the CC50 (RPMI-8226; [1]) was over 100 µM. It also gave a GI50 (M14) of 1.45 µM, a TGI (M14) of 3.41 µM and a CC50 (M14; [1]) of 8.04 µM. The GI50 (UACC-257) was 1.67 µM, the TGI (UACC-257) was 3.89 µM and the CC50 (UACC-257; [1]) was 9.03 µM. The GI50 (NCI-H23) was 2.06 µM, the TGI (NCI-H23) was 5.35 µM and the CC50 (NCI-H23; [1]) was 43.2 µM. For the same molecule, the GI50 (SR) was 1.35 µM, the TGI (SR) was 8.1 µM and the CC50 (SR; [1]) was over 100 µM. For the same molecule, the growth at 10 µM (SNB-19) was 76%, the GI50 (OVCAR-3) was 1.22 µM and the TGI (OVCAR-3) was 2.51 µM. For the same molecule, the CC50 (OVCAR-3; [1]) was 5.18 µM, the GI50 (RXF 393) was 1.77 µM and the TGI (RXF 393) was 3.29 µM. It also gave a CC50 (RXF 393; [1]) of 6.14 µM, a GI50 (NCI-H460) of 2.03 µM and a TGI (NCI-H460) of 4.31 µM. The CC50 (NCI-H460; [1]) was 9.15 µM, the GI50 (MOLT-4) was 1.96 µM and the TGI (MOLT-4) was over 100 µM. For the same molecule, the CC50 (MOLT-4; [1]) was over 100 µM, the GI50 (UACC-62) was 1.49 µM and the TGI (UACC-62) was 3.86 µM. For the same molecule, the CC50 (UACC-62; [1]) was 10 µM, the GI50 (UO-31) was 1.45 µM and the LC50 (concentration giving net 50% loss of initial cells) (UO-31) was 5.73 µM. The TGI (UO-31) was 2.88 µM, the growth at 10 µM (HOP-92) was 69.8% and the GI50 (SK-MEL-5) was 1.6 µM. For the same molecule, the TGI (SK-MEL-5) was 3.13 µM, the CC50 (SK-MEL-5; [1]) was 6.13 µM and the GI50 (MDA-MB-435) was 1.4 µM. It also gave a TGI (MDA-MB-435) of 3.17 µM, a CC50 (MDA-MB-435; [1]) of 7.16 µM and a GI50 (NCI-H226) of 1.67 µM. For the same molecule, the TGI (NCI-H226) was 3.3 µM, the GI50 (CAKI-1) was 2.28 µM and the TGI (CAKI-1) was 100 µM. For the same molecule, the CC50 (CAKI-1; [1]) was 31.7 µM, the GI50 (MCF7) was 0.78 µM and the TGI (MCF7) was 2.9 µM. The GI50 (SK-OV-3) was 4.05 µM, the TGI (SK-OV-3) was 12.3 µM and the CC50 (SK-OV-3; [1]) was 35 µM. For the same molecule, the GI50 (SF-295) was 3.28 µM, the TGI (SF-295) was 12.6 µM and the CC50 (SF-295; [1]) was 35.6 µM. It also gave a GI50 (T47D) of 1.51 µM, a TGI (T47D) of 4.25 µM and a CC50 (T47D; [1]) of over 100 µM. It also gave a GI50 (HCT-15) of 0.88 µM, a TGI (HCT-15) of 2.3 µM and a CC50 (HCT-15; [1]) of 5.51 µM. It also gave a GI50 (U-251) of 1.68 µM, a TGI (U-251) of 3.05 µM and a CC50 (U-251; [1]) of 5.52 µM. It also gave a GI50 (HOP-62) of 1.46 µM, a TGI (HOP-62) of 2.99 µM and a CC50 (HOP-62; [1]) of 6.12 µM. The GI50 (OVCAR-8) was 1.35 µM, the TGI (OVCAR-8) was 3.43 µM and the GI50 (NCI-H522) was 0.75 µM. The TGI (NCI-H522) was 2.1 µM and the CC50 (NCI-H522; [1]) was 4.82 µM.
